Source: PubChem BioAssay (The Scripps Research Institute Molecular Screening Center)
Only some compounds are listed: those with a hit (about 2.2% of all), similar ones and a draw of the others.
GalR3 antagonist = antagonists of human GalR3 | AID 651719 | 0.44% of 360,000 active | inhibition, % at 3 µM | HEK293 GalR3-CNG cAMP membrane potential fluorescence; galR3 body fused to GalR1 C-terminus;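 active means inhibition above the screen-wide average plus 3 SD, cut at about 13% in these data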;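 further: forskolin and galanin both at EC90 stimulate the cells; cAMP rise reported by CNG channel membrane potential dye signal; 0% = forskolin plus galanin with DMSO and 100% = forskolin alone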
Target sequence (O60755 1-299 limits assumed): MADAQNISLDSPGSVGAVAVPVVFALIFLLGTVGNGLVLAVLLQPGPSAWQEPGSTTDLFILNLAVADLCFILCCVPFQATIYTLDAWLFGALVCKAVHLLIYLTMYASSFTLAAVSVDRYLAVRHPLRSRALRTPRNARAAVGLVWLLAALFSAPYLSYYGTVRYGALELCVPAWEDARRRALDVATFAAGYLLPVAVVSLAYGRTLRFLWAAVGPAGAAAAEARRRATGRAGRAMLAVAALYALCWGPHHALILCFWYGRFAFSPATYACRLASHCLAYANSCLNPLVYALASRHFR
COUP-TFII inh = blocks human COUP-TFII nuclear receptor; inhibition, % at 8.6 µM; P24468; HEK293T NGFI-A luciferase reporter, luminescence; AID 686940; 0.7% of 370,000 active;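 active means inhibition above a per-plate cutoff, mean inhibition of test wells between control levels plus 3 SD, cut at about 38% in these data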;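 further: cells cotransfected with COUP-TFII expression vector driving the NGFI-A reporter; 0% = median of COUP-TF2 test wells and 100% = reporter-only cells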
NR2E3 ag-1 = activates human NR2E3 receptor. CHO-S Gal4-NCOR/VP16-NR2E3 two-hybrid, luciferase. inhibition of corepressor binding, % at 3.98 µM. 0.35% of 360,000 active. AID 602229;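 active means inhibition above the mean of all tested compounds plus 3 SD, cut at about 70% in these data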;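 further: 0% = DMSO with NR2E3 transfected cells and 100% = cells lacking NR2E3 construct; higher means lower luciferase signal from less NR2E3 corepressor binding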
Target sequence (Q9Y5X4 whole entry, looked up, the tested form may be a part): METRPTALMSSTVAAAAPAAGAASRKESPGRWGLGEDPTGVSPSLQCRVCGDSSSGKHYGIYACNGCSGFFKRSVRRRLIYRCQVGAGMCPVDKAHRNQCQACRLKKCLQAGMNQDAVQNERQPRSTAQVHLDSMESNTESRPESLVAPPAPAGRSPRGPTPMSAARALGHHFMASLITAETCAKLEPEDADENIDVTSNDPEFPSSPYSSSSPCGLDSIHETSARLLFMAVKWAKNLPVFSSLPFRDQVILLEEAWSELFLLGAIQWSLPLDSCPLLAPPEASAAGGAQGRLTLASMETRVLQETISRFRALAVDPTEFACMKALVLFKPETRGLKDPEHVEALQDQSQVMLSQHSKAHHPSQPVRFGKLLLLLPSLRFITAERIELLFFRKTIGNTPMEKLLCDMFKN
SMARCA2 act = activators of SMARCA2 function; MG213 cells, MMTV-luciferase reporter, dexamethasone, overnight; activation, % at 9.1 µM; 1% of 370,000 active; AID 652017; in the data active means activation above about 7.8%;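 further: 0% = vehicle wells and 100% = reference activator wells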
NR2E3 ag-2 = NR2E3 (human) agonism; Q9Y5X4; GST-NR2E3/biotin-RetCOR TR-FRET, 1536-well; inhibition of corepressor binding, % at 4.78 µM; 0.12% of 320,000 active; AID 2300;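 active means percent inhibition above the cutoff of mean plus 3 SD of all tested compounds, set per screening campaign, cut at about 20% in these data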;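 further: 0% = DMSO wells and 100% = biotin wells as full block of FRET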
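Assay system: NR2E3–RetCOR corepressor complex. Quantity: 1.35 nM GST-NR2E3. Buffer or medium: pH 7.5 Tris-based buffer. Reagent: biotinylated RetCOR corepressor at 7 nM final. Schedule: 5 h at 4 °C. Detection: TR-FRET, emission read at 617 and 671 nm. Replicates: one well per compound, singlicate testing.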
NR2E3 ag confirm = confirmation of human NR2E3 agonists. shares compounds with NR2E3 ag-1. 51% of 2,300 active. AID 624378. inhibition, % at 3.98 µM. CHO-S mammalian two-hybrid NR2E3-NCOR, luciferase luminescence;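 active means average inhibition above a cutoff equal to the mean inhibition of all tested compounds plus one SD, cut at about 70% in these data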;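 further: 0% = DMSO in NR2E3 cells and 100% = DMSO in cells lacking NR2E3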
VP16 counter = counter-screen for NR2E3 agonists: GAL4-VP16 reporter inhibitors; CHO-S GAL4-VP16 luciferase reporter, luminescence; 29% of 2,300 active; shares compounds with NR2E3 ag-1; inhibition, % at 3.98 µM;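 active means mean inhibition above a cutoff equal to the average over all tested compounds plus one standard deviation, cut at about 70% in these data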;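 further: luciferase from a UAS reporter driven by GAL4-VP16 transactivation; 0% = DMSO with VP16-transfected cells and 100% = DMSO with cells lacking VP16; higher means less reporter light so more repression of VP16 activity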
GalR3 conf = confirmation of human galanin receptor 3 antagonists. shares compounds with GalR3 antagonist. HEK293 GalR3 CNG cAMP biosensor, membrane potential fluorescence; galR3 fused to GalR1 carboxy tail; challenged with forskolin and galanin at EC90. inhibition, % at 3 µM. 59% of 1,600 active. AID 652245;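 active means inhibition above the primary screen's cutoff, the mean inhibition of all screened compounds plus 3 SD, cut at about 13% in these data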;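 further: 0% = forskolin plus galanin and 100% = forskolin alone with DMSO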
CNG parental = parental cell agonism counter-screen for GalR3 antagonists. shares compounds with GalR3 antagonist. HEK293-CNG parental cells, cAMP membrane potential fluorescence; normalised: DMSO wells 0%, forskolin wells 100%. activation, % at 3 µM. 10% of 1,600 active. AID 652268; in the data active means activation above about 1.3%
VP16 Luc counter = VP16 inhibition counter-screen for COUP-TFII | shares compounds with COUP-TFII inh | HEK293 Gal4-VP16 luciferase reporter, luminescence | inhibition, % at 8.5 µM | 25% of 2,500 active | AID 687007; in the data active means inhibition above about 13%
COUP-TFII conf = COUP-TFII (NR2F2) inhibition, confirmation assay | shares compounds with COUP-TFII inh | HEK293 NGFI-A luciferase reporter, luminescence | inhibition, % at 8.5 µM | 45% of 2,500 active;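 active means mean inhibition over three repeats above a set limit taken from the earlier primary screen, cut at about 38% in these data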;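 further: 100% = cells given the luciferase reporter alone without the COUP-TF2 vector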
An asterisk follows results filed as active; x = not tested or not shown.

SMILES | GalR3 antagonist | COUP-TFII inh | NR2E3 ag-1 | SMARCA2 act | NR2E3 ag-2 | NR2E3 ag confirm | VP16 counter | VP16 Luc counter | COUP-TFII conf | others
COc1ccc(NS(=O)(=O)c2cccc(C(=O)OCC(=O)N3CCN(c4ccc(OC)cc4)CC3)c2)cc1 | 0.9 | 39.4* | 63.4 | -5.0 | 1.8 | 28.0 | 50.3 | -8.8 | 15.0
Cc1ccc(-n2c(-c3ccc(Br)cc3)c[n+]3c2CCc2ccc4cccnc4c2-3)cc1 | -1.9 | 87.9* | 83.1* | -11.3 | -6.5 | 98.7* | 72.0* | 33.1* | 89.3*
CC(C)(C)c1ccc(-n2ncc3c2CCCC3NC(=O)C2(C(N)=O)CC2)cc1 (centres undefined) | 91.8* | 65.3* | 99.9* | -5.0 | -2.1 | 91.9* | 81.0* | -8.2 | 59.9* | GalR3 conf=113.9*;CNG parental=0.0
CN(C)S(=O)(=O)N1CCC(Oc2ccc(C(=O)N3C[C@H]4CC[C@H]3C4)cc2)CC1 | -3.0 | 32.8 | 60.2 | -2.9 | -0.3 | 8.4 | 14.7 | x | x
Cc1nc2sccn2c1-c1csc(NCc2ccccc2)n1 | -8.2 | 37.9* | 61.5 | -3.9 | 1.0 | 86.4* | 71.0* | -15.9 | 21.3
Cc1ccc(C(=O)Nc2cccc(-c3ccc(N4CCOCC4)nn3)c2)cc1 | 3.0 | -44.6 | -48.0 | -1.1 | -1.5 | x | x | x | x
Cc1sc2nc(CN3CCCC3)nc(NCc3ccncc3)c2c1C | 6.3 | -14.2 | 10.7 | 4.0 | 0.3 | x | x | x | x
Cc1nc2ccccc2n1Cc1ccc(Cl)cc1 | 86.9* | 60.6* | 92.3* | -5.2 | 3.6 | 93.5* | 82.7* | 1.3 | 38.8* | GalR3 conf=108.5*;CNG parental=-0.1
CC1=C(C(=O)NC2CCCc3c2cnn3-c2cccc(C)c2C)OCCO1 (centres undefined) | 0.3 | 55.9* | 80.2* | -3.5 | 0.8 | 73.0* | 66.7 | -1.8 | 44.5*
Cc1ccc2cc(CCNC(=O)CC(C)(C)C)c(=O)[nH]c2c1C | 1.3 | -9.8 | -21.9 | -2.2 | 8.0 | x | x | x | x
CN(C)/C=N/c1sc2c(c1C#N)CCCCC2 | -5.8 | -13.5 | -48.3 | 1.5 | 3.8 | x | x | x | x
Cc1ccc(C)c(NC(=O)CN(C)C(=O)c2cccc(S(=O)(=O)N3CCN(Cc4ccccc4)CC3)c2)c1 | 1.0 | 44.5* | 58.5 | -2.9 | -0.5 | 50.8 | 47.7 | -3.8 | 31.4
COc1ccccc1CNc1nc(NCc2ccccc2)nc2ccsc12 | -5.6 | 1.8 | 61.6 | -8.8 | x | 51.9 | 48.8 | x | x
Cc1nc(N2CCN(C(=O)C3CCCCC3)CC2)c2c3c(sc2n1)CCCC3 | x | 20.5 | x | x | x | x | x | x | x
Fc1ccc2[nH]c3c(N4CCc5ccccc5C4)ncnc3c2c1 | -7.0 | 74.2* | 72.5* | -4.6 | -3.8 | 93.9* | 87.1* | -8.0 | 70.1*
Cc1ccccc1C(=O)N1CCN(c2ccc(NC(=O)CSc3ccc(Cl)cc3)cc2)CC1 | -6.4 | 53.8* | 57.5 | -7.0 | 1.1 | 58.7 | 65.9 | 0.4 | 56.9*
Cc1ccc(S(=O)(=O)Nc2ccccc2C(=O)Nc2nc(-c3ccc(F)cc3)cs2)cc1 | 90.1* | 66.4* | 94.0* | -9.6 | -3.3 | 97.8* | 83.9* | 0.1 | 37.3 | GalR3 conf=114.1*;CNG parental=-1.0
O=C(N/N=C/c1ccc([N+](=O)[O-])cc1)c1cnccn1 | -2.1 | 11.2 | x | -3.3 | -0.1 | x | x | x | x
Cc1ccc2[nH]c3c(N4CCc5ccccc5C4)ncnc3c2c1 | -6.5 | 60.1* | 68.2 | -5.2 | -2.3 | 94.5* | 76.7* | -39.1 | 50.2*
CC(C)(C)c1ccc(/C=N/Nc2ccc(C(=O)O)cc2)cc1 | -4.4 | 70.2* | 50.2 | -6.7 | -0.3 | 64.5 | -33.2 | -21.6 | 69.5*
Cn1nc(C(C)(C)C)cc1C(=O)NCc1ccc(N2CCCC2=O)cc1 | 97.8* | 69.0* | 92.4* | -5.9 | 2.0 | 96.4* | 86.9* | -0.6 | 52.0* | GalR3 conf=104.0*;CNG parental=-0.5
COc1ccc(-c2noc(CCCCC(=O)N3CCN(c4cc(C)ccc4C)CC3)n2)cc1 | 96.7* | 82.0* | 99.4* | -9.9 | x | 96.5* | 84.4* | 21.7* | 65.2* | GalR3 conf=105.2*;CNG parental=-0.9
COP(=O)(O)C(Cc1ccccc1)NC(=O)OCc1ccccc1 (centres undefined) | x | 4.7 | x | 0.1 | x | x | x | x | x
S=C(NCCCN1CCOCC1)Nc1ccc(-c2nc3ccccc3[nH]2)cc1 | -1.0 | 7.5 | -57.9 | 2.4 | -4.9 | x | x | x | x
COc1ccc(Cl)cc1/C=C/c1ccc2cccc(O)c2n1 | -7.0 | -6.0 | -33.4 | 6.4 | -0.6 | x | x | x | x
SMILES | GalR3 antagonist | COUP-TFII inh | NR2E3 ag-1 | SMARCA2 act | NR2E3 ag-2 | NR2E3 ag confirm | VP16 counter | VP16 Luc counter | COUP-TFII conf | others
CCC(=O)N1CCc2cc(Br)c(S(=O)(=O)N3CCC(C(=O)NC(C)(C)C)CC3)cc21 | x | 10.0 | x | -0.9 | x | x | x | x | x
Cc1ccccc1Cn1c(C)nc2ccccc21 | 60.2* | 47.5* | 61.8 | -3.9 | -1.5 | 93.0* | 82.2* | 3.4 | 46.1* | GalR3 conf=103.5*;CNG parental=0.0
O=C(N/N=C/c1sc(N2CCOCC2)nc1-c1ccccc1)c1ccc(O)cc1 | -4.2 | -30.4 | -17.9 | 0.8 | -3.4 | x | x | x | x
Cc1cccc(OCC(=O)N2CCC(c3ccccc3)C2)c1 (centres undefined) | -7.2 | -7.1 | -91.9 | 1.8 | 2.2 | x | x | x | x
O=C(CCCc1nc(-c2ccccc2Cl)no1)NC1CCCC1 | -1.9 | 73.5* | 61.8 | -6.1 | -1.1 | 60.0 | 56.1 | -0.3 | 3.0
Cc1nc2c(-c3ccccc3)cnn2c(N)c1-c1ccccc1 | -7.9 | 69.4* | 74.3* | -6.8 | x | 54.6 | -5.9 | 9.2 | 72.3*
Cn1cccc1C(=O)N1CCN(S(=O)(=O)c2ccc(F)cc2)CC1 | x | -23.7 | x | -4.8 | x | x | x | x | x
Cn1nc(CC(=O)N2CCN(c3ccccc3)CC2)c2ccccc2c1=O | -0.5 | 8.4 | -15.9 | 2.9 | 3.5 | x | x | x | x
COc1ccc2c(c1)CCCN2C(=O)C1CCCN(S(=O)(=O)c2cccc3cccnc23)C1 (centres undefined) | x | 6.5 | x | -5.7 | x | x | x | x | x
